This is an account of results in ChEMBL document CHEMBL4184148 (Bioorg Med Chem Lett, 2017).

For data set [1], the target named is Cyclin-dependent kinase 2 homolog (Plasmodium falciparum (isolate 3D7)) (UniProt P61075). The experiment in a line: Binding affinity to wild-type Plasmodium falciparum full length PK5 (M1 to N288 residues) expressed in HEK293 cells at 1 uM by Kinomescan method relative to control. The format is cell-based.
For data set [2], the target named is Mitogen-activated protein kinase 14 (Homo sapiens) (UniProt Q16539). The experiment in a line: Binding affinity to wild-type human full length p38-alpha (M1 to S360 residues) expressed in Escherichia coli BL21 at 1 uM by Kinomescan method relative to control. The procedure, abridged: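 Kinome-wide competition binding panel run by an outside provider, with each compound tested at a single concentration. Activity is read against the kinase panel.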
Chain of Mitogen-activated protein kinase 14 (Homo sapiens) (Q16539 whole entry, the tested form may be a part): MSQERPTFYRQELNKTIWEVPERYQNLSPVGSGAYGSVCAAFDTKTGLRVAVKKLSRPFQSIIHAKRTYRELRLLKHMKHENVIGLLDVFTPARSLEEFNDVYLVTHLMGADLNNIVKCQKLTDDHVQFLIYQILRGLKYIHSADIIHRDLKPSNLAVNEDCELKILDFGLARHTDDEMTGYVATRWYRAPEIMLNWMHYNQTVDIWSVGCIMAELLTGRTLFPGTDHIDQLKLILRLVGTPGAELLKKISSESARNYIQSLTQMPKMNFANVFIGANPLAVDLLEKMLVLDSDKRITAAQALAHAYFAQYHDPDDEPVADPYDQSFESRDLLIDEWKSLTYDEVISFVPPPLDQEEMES

Data set [3] deals with AP2-associated protein kinase 1 (Homo sapiens) (UniProt Q2M2I8). The data set is described as follows: Binding affinity to human wild-type AAK1 (G25 to L333 residues) expressed in Escherichia coli BL21 at 1 uM by Kinomescan method relative to control.
For data set [4], the target named is Mitogen-activated protein kinase 8 (Homo sapiens) (UniProt P45983). The data set is described as follows: Binding affinity to wild-type human full length JNK1 (M1 to Q384 residues) expressed in HEK293 cells at 1 uM by Kinomescan method relative to control. The format is cell-based. In a few lines:
(§1)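 Run as one kinome-wide competition binding panel with each compound at a single fixed concentration. Results were plotted as a kinome-wide selectivity map.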

For data set [5], the target named is Serine/threonine-protein kinase 17A (Homo sapiens) (UniProt Q9UEE5). The experiment in a line: Binding affinity to wild-type human partial length DRAK1 (R32 to E363 residues) expressed in Escherichia coli BL21 at 1 uM by Kinomescan method relative to control.
Data set [6] deals with Serine/threonine-protein kinase BRSK1 (Homo sapiens) (UniProt Q8TDC3). The experiment in a line: Binding affinity to wild-type human partial length BRSK1 (M1 to E754 residues) expressed in Escherichia coli BL21 at 1 uM by Kinomescan method relative to control.
Chain of Serine/threonine-protein kinase BRSK1 (Homo sapiens) (Q8TDC3 whole entry, the tested form may be a part): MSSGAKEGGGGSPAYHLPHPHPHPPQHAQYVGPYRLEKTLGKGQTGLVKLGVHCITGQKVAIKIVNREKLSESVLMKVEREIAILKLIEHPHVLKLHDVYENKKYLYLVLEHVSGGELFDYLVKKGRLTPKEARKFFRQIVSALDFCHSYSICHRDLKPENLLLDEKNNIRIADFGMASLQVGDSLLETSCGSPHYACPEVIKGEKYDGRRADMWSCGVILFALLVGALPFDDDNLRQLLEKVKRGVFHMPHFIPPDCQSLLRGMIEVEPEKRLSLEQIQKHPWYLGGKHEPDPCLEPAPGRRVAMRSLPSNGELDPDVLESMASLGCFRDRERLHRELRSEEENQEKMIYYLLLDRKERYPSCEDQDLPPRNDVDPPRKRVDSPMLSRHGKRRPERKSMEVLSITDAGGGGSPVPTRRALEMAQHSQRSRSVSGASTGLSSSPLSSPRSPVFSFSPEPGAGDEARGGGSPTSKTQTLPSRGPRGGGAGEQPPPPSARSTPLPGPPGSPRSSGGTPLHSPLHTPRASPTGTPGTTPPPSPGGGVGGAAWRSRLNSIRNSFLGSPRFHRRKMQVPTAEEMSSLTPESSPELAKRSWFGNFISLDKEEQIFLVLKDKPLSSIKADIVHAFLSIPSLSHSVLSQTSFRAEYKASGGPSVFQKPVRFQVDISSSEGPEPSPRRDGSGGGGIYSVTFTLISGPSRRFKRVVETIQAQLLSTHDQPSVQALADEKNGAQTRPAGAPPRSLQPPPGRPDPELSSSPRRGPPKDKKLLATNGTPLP
Another data set relates to HEK293. The data set is described as follows: Cytotoxicity against human HEK293 cells assessed as reduction in cell viability up to 33.3 uM after 72 hrs by CellTiter-Glo assay relative to control. It is filed as cell-based. As to conditions: hek293, 72 h. In a few lines: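 Cells were treated across a dose-response range for 72 h, and viability was read by CellTiter-Glo luminescence. Measurements were made in triplicate and reported with standard error.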

Data set [7] deals with Tyrosine-protein kinase ABL1 (Homo sapiens), P00519 [E255K]. The experiment in a line: Binding affinity to human phosphorylated ABL1 E255K mutant (S229 to K512 residues) expressed in HEK293 cells at 1 uM by Kinomescan method relative to control. It is filed as cell-based.
Chain of Tyrosine-protein kinase ABL1 (Homo sapiens), P00519 [E255K] (P00519 whole entry E255K, the tested form may be a part): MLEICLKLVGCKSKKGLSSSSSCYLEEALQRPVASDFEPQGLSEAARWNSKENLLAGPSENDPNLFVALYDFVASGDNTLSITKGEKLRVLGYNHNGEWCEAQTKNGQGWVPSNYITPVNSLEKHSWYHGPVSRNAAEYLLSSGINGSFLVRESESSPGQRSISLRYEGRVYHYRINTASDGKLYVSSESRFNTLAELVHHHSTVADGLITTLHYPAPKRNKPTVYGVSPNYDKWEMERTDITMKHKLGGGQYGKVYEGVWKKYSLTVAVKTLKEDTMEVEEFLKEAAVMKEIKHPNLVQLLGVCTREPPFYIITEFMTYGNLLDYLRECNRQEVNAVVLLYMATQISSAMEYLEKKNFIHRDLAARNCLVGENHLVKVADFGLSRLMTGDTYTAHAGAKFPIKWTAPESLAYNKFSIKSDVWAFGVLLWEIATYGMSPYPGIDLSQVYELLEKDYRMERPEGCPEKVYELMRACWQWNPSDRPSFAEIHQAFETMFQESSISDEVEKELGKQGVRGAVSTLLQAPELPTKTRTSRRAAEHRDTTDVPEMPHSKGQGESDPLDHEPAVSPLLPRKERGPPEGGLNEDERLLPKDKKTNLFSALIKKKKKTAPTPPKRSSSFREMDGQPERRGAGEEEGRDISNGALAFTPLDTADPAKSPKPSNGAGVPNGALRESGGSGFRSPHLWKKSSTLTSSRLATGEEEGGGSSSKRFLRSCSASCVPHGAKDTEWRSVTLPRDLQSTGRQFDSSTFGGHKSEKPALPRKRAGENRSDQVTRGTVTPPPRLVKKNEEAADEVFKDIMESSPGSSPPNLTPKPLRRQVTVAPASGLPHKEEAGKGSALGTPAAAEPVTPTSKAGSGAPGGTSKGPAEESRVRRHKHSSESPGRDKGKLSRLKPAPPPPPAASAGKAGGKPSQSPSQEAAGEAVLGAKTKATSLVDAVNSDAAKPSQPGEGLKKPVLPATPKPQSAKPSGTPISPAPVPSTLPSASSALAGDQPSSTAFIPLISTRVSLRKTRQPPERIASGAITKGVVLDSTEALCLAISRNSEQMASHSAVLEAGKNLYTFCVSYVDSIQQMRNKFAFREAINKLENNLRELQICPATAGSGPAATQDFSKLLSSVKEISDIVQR
Data set [8] has as its target Hepatocyte growth factor receptor (Homo sapiens) (UniProt P08581). The experiment in a line: Binding affinity to wild-type human partial length MET (D1010 to S1367 residues) expressed in Escherichia coli BL21 at 1 uM by Kinomescan method relative to control.
In data set [9] the target is Serine/threonine-protein kinase MARK1 (Homo sapiens) (UniProt Q9P0L2). The data set is described as follows: Binding affinity to wild-type human partial length MARK1 (Q30 to T341 residues) expressed in Escherichia coli BL21 at 1 uM by Kinomescan method relative to control.
Data set [10] deals with Tyrosine-protein kinase ABL1 (Homo sapiens), P00519 [F317I]. The data set is described as follows: Binding affinity to human non-phosphorylated ABL1 F317I mutant (S229 to K512 residues) expressed in HEK293 cells at 1 uM by Kinomescan method relative to control. The format is cell-based.
Data set [11] has as its system Phosphatidylinositol 4,5-bisphosphate 3-kinase catalytic subunit alpha isoform (Homo sapiens), P42336 [M1043I]. The experiment in a line: Binding affinity to human partial length PIK3CA M1043I mutant (R108 to N1068 residues) expressed in HEK293 cells at 1 uM by Kinomescan method relative to control. The format is cell-based.
The target in data set [12] is Serine/threonine-protein kinase SIK1 (Homo sapiens) (UniProt P57059). The experiment in a line: Binding affinity to wild-type human partial length SIK (M1 to Y304 residues) expressed in Escherichia coli BL21 at 1 uM by Kinomescan method relative to control.
Data set [13] deals with Ribosomal protein S6 kinase alpha-2 (Homo sapiens) (UniProt Q15349). The data set is described as follows: Binding affinity to wild-type human partial length C-terminal RSK2 kinase domain 2 (V402 to S715 residues) expressed in HEK293 cells at 1 uM by Kinomescan method relative to control. It is filed as cell-based.
For data set [14], the target named is Dual specificity mitogen-activated protein kinase kinase 7 (Homo sapiens) (UniProt O14733). The experiment in a line: Binding affinity to wild-type human full length MKK7 (M1 to R419 residues) expressed in HEK293 cells at 1 uM by Kinomescan method relative to control. The format is cell-based. The procedure, abridged:
as §1

The target of data set [15] is Tyrosine-protein kinase Fyn (Homo sapiens) (UniProt P06241). The data set is described as follows: Binding affinity to wild-type human partial length FYN (T243 to L534 residues) expressed in Escherichia coli BL21 at 1 uM by Kinomescan method relative to control.
For data set [16], the target named is Serine/threonine-protein kinase WNK4 (Homo sapiens) (UniProt Q96J92). The data set is described as follows: Binding affinity to wild-type human partial length WNK4 (A31 to D461 residues) expressed in HEK293 cells at 1 uM by Kinomescan method relative to control. It is filed as cell-based.
In data set [17] the target is Mitogen-activated protein kinase kinase kinase 3 (Homo sapiens) (UniProt Q99759). The data set is described as follows: Binding affinity to wild-type human partial length MAP3K3 (E320 to Y626 residues) expressed in HEK293 cells at 1 uM by Kinomescan method relative to control. It is filed as cell-based.
Chain of Mitogen-activated protein kinase kinase kinase 3 (Homo sapiens) (Q99759 whole entry, the tested form may be a part): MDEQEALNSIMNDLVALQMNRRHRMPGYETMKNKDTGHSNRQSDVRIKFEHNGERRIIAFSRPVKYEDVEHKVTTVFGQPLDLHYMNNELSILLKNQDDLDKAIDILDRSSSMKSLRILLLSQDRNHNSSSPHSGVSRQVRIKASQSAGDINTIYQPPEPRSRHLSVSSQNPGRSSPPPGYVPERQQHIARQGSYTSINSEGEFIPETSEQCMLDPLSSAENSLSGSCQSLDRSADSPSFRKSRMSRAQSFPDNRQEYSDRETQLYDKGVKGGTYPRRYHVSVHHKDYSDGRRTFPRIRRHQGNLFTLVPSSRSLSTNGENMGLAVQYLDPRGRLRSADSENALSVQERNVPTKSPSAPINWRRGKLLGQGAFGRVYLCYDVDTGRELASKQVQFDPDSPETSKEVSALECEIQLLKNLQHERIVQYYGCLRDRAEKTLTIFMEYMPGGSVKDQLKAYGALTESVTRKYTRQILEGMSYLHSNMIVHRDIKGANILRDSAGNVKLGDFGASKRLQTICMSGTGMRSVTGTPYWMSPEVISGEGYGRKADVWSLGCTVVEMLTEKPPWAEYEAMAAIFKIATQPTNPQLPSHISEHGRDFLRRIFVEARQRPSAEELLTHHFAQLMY
The target of data set [18] is Ribosomal protein S6 kinase alpha-1 (Homo sapiens) (UniProt Q15418). The experiment in a line: Binding affinity to wild-type human partial length N-terminal RSK1 Kinase domain 1 (M1 to E388 residues) expressed in Escherichia coli BL21 at 1 uM by Kinomescan method relative to control.
Chain of Ribosomal protein S6 kinase alpha-1 (Homo sapiens) (Q15418 whole entry, the tested form may be a part): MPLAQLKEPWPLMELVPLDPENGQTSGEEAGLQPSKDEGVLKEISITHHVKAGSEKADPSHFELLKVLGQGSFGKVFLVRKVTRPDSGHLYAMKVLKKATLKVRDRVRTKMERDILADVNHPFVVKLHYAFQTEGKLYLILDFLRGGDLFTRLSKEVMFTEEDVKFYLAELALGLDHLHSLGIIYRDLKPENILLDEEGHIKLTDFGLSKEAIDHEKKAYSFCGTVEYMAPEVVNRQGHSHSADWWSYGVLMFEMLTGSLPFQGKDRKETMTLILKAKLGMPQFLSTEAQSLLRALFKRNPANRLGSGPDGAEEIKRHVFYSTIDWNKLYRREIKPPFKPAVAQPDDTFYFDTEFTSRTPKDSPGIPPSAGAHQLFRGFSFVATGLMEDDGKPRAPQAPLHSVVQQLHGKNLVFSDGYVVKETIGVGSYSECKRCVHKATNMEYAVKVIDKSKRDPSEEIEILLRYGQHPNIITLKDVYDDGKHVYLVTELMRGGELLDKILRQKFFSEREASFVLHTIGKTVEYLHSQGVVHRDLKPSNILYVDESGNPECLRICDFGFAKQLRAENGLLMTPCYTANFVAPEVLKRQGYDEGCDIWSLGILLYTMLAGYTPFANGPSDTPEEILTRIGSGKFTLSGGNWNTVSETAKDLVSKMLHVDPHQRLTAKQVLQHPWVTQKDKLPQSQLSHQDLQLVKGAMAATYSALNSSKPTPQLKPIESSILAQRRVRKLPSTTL
Data set [19] concerns the target Rhodopsin kinase GRK1 (Homo sapiens) (UniProt Q15835). The data set is described as follows: Binding affinity to wild-type human full length GRK1 (M1 to S563 residues) expressed in HEK293 cells at 1 uM by Kinomescan method relative to control. It is filed as cell-based. In a few lines: as §1
The target in data set [20] is Ribosomal protein S6 kinase alpha-6 (Homo sapiens) (UniProt Q9UK32). The experiment in a line: Binding affinity to wild-type human partial length N-terminal RSK4 kinase domain 1 (M1 to E397 residues) expressed in HEK293 cells at 1 uM by Kinomescan method relative to control. The format is cell-based.
Data set [21] deals with Cyclin-dependent kinase 4/cyclin D1 (Homo sapiens) (UniProt P11802+P24385). The experiment in a line: Binding affinity to wild-type human full length CDK4/cyclinD1 (M1 to E303 residues) expressed in HEK293 cells at 1 uM by Kinomescan method relative to control. It is filed as cell-based.
Data set [22] concerns the target Calcium/calmodulin-dependent protein kinase kinase 1 (Homo sapiens) (UniProt Q8N5S9). The data set is described as follows: Binding affinity to wild-type human partial length CAMKK1 (R65 to E414 residues) expressed in Escherichia coli BL21 at 1 uM by Kinomescan method relative to control.
The target of data set [23] is Serine/threonine-protein kinase PAK 1 (Homo sapiens) (UniProt Q13153). The experiment in a line: Binding affinity to wild-type human partial length PAK1 (S149 to H545 residues) expressed in Escherichia coli BL21 at 1 uM by Kinomescan method relative to control.

Chain of Dual specificity mitogen-activated protein kinase kinase 7 (Homo sapiens) (O14733 whole entry, the tested form may be a part): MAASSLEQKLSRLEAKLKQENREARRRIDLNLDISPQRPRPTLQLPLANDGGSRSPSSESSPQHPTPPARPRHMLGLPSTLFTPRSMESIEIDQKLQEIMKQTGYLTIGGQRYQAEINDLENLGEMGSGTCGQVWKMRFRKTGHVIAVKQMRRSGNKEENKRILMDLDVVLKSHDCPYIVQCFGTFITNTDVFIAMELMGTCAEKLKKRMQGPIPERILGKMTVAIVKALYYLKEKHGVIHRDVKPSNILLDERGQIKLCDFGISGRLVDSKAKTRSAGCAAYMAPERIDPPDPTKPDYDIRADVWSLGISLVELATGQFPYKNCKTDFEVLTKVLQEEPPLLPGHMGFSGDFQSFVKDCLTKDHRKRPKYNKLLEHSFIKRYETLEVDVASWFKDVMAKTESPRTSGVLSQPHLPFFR
Chain of Calcium/calmodulin-dependent protein kinase kinase 1 (Homo sapiens) (Q8N5S9 whole entry, looked up, the tested form may be a part): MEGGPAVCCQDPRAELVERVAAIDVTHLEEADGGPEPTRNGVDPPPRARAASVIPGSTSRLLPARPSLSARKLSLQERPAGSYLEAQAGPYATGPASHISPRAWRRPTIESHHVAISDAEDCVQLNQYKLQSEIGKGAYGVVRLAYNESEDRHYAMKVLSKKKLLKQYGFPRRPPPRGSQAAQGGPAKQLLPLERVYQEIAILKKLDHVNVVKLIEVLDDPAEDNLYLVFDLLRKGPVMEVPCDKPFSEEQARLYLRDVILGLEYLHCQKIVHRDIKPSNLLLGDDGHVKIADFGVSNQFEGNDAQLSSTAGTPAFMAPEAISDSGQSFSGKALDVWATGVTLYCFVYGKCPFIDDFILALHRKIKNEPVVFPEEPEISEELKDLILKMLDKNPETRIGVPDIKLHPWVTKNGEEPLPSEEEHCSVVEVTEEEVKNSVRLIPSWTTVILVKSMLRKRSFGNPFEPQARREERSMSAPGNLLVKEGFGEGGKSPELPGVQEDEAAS
Chain of Mitogen-activated protein kinase 8 (Homo sapiens) (P45983 whole entry, the tested form may be a part): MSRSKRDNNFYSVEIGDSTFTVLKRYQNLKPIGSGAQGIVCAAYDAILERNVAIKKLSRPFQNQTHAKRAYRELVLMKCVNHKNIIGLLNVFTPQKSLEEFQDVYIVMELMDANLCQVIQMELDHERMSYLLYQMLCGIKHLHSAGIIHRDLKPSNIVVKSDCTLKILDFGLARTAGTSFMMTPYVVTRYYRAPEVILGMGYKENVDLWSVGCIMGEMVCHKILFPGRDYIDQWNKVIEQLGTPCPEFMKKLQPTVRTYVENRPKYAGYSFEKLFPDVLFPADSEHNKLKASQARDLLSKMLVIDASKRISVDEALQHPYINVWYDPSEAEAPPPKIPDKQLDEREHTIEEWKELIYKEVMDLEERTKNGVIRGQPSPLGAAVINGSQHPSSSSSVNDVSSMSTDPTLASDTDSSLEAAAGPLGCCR

Consider `CCC(=O)Nc1ccc(C(=O)Nc2ccc(Nc3ncc4c(n3)N(C)c3ccc(C)cc3C(=O)N4C)cc2)cc1`, for which the Activity was determined as 94% in data set [1]; 100% in data set [2]; 100% in [3]; 75% in data set [4]; 100% in [5]; 90% in data set [6]. Also, the Activity in the data set with HEK293 was 50%; in [7] it was 60%; in [8], 90%; in data set [9], 85%; in data set [10], 76%; in data set [11], 83%. For the same compound, the Activity is 81% in data set [12]; 100% in data set [13]; 90% in data set [14]; 100% in [15]; 85% in data set [16]; 63% in data set [17]. Besides, the Activity in [18] was 94%; in data set [19], 76%; in data set [20], 74%; in [21] it was 100%; in [22], 100%; in data set [23], 94%.
On to `C=CC(=O)Nc1ccc(C(=O)Nc2ccc(Nc3ncc4c(n3)N(C)c3ccc(C)cc3C(=O)N4C)cc2)cc1`, for which the Activity in data set [1] was 96%; in [2], 100%; in [3], 99%; in data set [4] it was 85%; in [5] it was 93%; in [6], 100%. Besides, the Activity in the data set on HEK293 amounted to 50%; in [7] it was 77%; in [8] it was 100%; in data set [9] it was 84%; in data set [10], 77%; in [11] it was 64%. Further, the Activity is 95% in data set [12]; 100% in data set [13]; 100% in [14]; 81% in [15]; 99% in data set [16]; 86% in data set [17]. For the same compound, the Activity was 100% in data set [18]; 73% in data set [19]; 76% in data set [20]; 94% in data set [21]; 100% in [22]; 93% in data set [23].
